Common to all, as to format: biochemical
In assay [1] the target is T1, hrPREP (Homo sapiens, UniProt P48147).
T1 sequence (P48147 1-710): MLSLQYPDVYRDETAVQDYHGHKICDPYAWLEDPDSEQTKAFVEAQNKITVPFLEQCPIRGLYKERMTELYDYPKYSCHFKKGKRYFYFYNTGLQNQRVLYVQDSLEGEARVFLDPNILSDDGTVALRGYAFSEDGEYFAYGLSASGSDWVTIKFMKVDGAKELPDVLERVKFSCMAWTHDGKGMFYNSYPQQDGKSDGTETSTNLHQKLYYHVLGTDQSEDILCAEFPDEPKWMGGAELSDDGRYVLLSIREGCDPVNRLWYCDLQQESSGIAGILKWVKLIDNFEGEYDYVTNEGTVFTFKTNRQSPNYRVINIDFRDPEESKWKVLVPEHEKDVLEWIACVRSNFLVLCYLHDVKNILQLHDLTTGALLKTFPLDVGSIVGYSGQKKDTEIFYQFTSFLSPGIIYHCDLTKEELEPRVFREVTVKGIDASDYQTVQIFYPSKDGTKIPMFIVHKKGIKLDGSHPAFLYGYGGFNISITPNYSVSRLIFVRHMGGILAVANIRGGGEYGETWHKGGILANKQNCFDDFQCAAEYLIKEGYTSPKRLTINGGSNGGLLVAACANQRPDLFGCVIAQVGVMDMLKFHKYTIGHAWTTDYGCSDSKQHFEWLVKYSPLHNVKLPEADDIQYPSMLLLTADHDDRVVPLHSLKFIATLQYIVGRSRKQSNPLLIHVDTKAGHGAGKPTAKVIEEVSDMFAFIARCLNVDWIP
The assay can be described thus: Inhibition of hrPREP.

For assay [2], the target named is hrDPP IV (Homo sapiens, UniProt P27487). Put plainly: Inhibition of hrDPP IV. Put shortly: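 Recombinant human DPP IV, 0.01 μg per well, in 25 mM Tris, 1 mg mL−1 BSA, pH 8.0. Enzyme preincubated 30 min at 37 °C with test compound […]. Residual activity was read with 50 μM H-Gly-Pro-AMC as fluorescence increase over 60 min at 37 °C, 360/460 nm. Triplicate wells, repeated twice. IC50 determined graphically.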

Assay [3] deals with T2, human recombinant (hr) FAP (Homo sapiens, UniProt Q12884).
T2 sequence (Q12884 1-760): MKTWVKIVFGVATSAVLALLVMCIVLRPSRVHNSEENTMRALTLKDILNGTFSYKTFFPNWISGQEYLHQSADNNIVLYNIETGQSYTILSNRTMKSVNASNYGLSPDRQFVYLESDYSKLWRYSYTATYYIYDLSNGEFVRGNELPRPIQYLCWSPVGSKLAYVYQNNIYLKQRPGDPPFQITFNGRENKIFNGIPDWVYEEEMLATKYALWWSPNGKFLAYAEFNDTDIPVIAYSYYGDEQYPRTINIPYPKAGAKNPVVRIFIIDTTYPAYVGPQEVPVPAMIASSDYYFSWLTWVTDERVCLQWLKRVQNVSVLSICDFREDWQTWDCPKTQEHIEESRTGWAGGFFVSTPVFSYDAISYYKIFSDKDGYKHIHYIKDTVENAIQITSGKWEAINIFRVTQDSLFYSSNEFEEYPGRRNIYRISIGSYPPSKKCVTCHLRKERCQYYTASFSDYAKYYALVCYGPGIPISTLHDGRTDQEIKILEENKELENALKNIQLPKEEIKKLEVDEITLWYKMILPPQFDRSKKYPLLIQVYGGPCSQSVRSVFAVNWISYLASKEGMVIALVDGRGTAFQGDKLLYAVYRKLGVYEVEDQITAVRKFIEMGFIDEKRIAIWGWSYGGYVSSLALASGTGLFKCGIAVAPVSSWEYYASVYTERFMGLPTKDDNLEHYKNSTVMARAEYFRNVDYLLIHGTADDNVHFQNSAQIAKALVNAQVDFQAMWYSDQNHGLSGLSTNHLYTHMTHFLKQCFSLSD
Put plainly: Inhibition of hrFAP. Put shortly:
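Recombinant human FAP, 0.01 μg per well, in 50 mM Tris, 1 M NaCl, 1 mg mL−1 BSA, pH 7.5. Preincubated 30 min at 37 °C with test compound at 5, 10, 20, 50 and 100 nM. Then 50 μM Z-Gly-Pro-AMC was added and the fluorescence increase followed for 60 min at 37 °C (λex/λem 360/460 nm). Triplicate wells, experiment repeated twice. IC50 determined graphically; Ki calculated.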

The results in this text go back to PMC9072645 (RSC Advances, 2019).

The structures appear in SMILES notation.

Chain of hrDPP IV (P27487 whole entry): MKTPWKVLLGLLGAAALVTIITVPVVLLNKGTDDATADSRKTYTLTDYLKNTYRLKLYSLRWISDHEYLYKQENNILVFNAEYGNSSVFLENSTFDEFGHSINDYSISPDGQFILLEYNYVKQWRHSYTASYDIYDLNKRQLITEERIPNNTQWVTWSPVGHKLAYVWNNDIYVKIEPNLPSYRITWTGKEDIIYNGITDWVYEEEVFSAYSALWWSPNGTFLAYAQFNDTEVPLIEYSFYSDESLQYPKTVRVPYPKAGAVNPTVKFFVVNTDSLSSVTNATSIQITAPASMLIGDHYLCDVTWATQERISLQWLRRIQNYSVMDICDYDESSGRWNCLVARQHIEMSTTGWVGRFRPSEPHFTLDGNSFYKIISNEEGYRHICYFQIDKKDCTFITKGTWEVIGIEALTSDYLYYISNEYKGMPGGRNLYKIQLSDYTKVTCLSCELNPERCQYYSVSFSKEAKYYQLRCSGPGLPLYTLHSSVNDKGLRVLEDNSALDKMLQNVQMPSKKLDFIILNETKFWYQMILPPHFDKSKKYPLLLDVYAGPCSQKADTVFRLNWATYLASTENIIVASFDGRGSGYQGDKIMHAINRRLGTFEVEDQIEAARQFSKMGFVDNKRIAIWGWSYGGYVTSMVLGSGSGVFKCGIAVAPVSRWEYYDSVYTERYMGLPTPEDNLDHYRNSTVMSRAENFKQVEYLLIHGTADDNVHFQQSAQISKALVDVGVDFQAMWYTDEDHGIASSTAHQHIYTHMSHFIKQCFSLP

Usually IC50 stands for the concentration at which inhibition is half-maximal. In general, Ki refers to the equilibrium dissociation constant of an inhibitor or competing ligand from its target. For `N#C[C@@H]1CCCN1C(=O)CNC(=O)c1ccnc2ccc(Br)cc12` [compound 5, (S)-6-bromo-N-(2-(2-cyanopyrrolidin-1-yl)-2-oxoethyl)quinoline-4-carboxamide], the IC50 was over 100000 nM in assay [1], over 100000 nM in assay [2] and 30 ± 5 nM in assay [3]. Also, the “selectivity index SI FAP/PREP” value in assay [1] (FAP with respect to PREP) was “higher than 3300”. The “selectivity index SI FAP/DPP IV” value in assay [2] (FAP with respect to DPP IV) is reported as “higher than 3300”. Moreover, the inhibition constant Ki in assay [3] is 12 ± 1.8 nM.
